ChEMBL document CHEMBL1148976, “Hypoxia-inducible factor-1 activation by (-)-epicatechin gallate: potential adverse effects of cancer chemoprevention with high-dose green tea extracts” (J Nat Prod, 2004)
Active and inactive are the calls of the source. No cut-off for these calls is given here.

Key:
[1] = target: Hypoxia inducible factors; HIF-1-alpha, HIF-2-alpha (Homo sapiens) (UniProt Q16665+Q99814); experiment: Inhibition of hypoxia-induced HIF1 activation in human T47D cells expressing pTK-HRE-luc gene at 100 uM by luciferase reporter assay; type: cell-based
How it was run: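 T47D cells co-transfected by electroporation with pTK-HRE3-luc and pRL-TK. Compound at 100 μM, then hypoxia (1% O2). Dual luciferase read-out, firefly normalized to Renilla. Value is % inhibition of hypoxic HIF-1 activation. pGL3-Control reporter cells used as specificity control.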

T47D [2] = experiment: Induction of HIF1 activation in human T47D cells expressing pTK-HRE-luc gene under normoxic condition at 100 uM after 16 hrs by luciferase reporter assay relative to control; type: cell-based
How it was run: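 T47D cells transiently co-transfected by electroporation with pTK-HRE3-luc (50 μg mL−1) and pRL-TK (5 μg mL−1). Compound at 100 μM under normoxia (5% CO2:95% air, 37 °C) for 16 h. Dual luciferase read-out, firefly normalized to Renilla, expressed as fold over control. pGL3-Control transfected cells run as counter-check.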

[3] = Aqueous stability of the compound; type: physicochemical; settings: buffer
How it was run: (§1)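 Compound added at 100 μM final in serum-free DMEM/F12 with Pen/Strep to medium with 5% FBS, with or without T47D cells, 30 min, then hypoxia (1% O2) 16 h. Other samples: cell-free medium with or without antibiotics. Conditioned medium extracted; normal-phase TLC on silica gel G with UV254 indicator, UV254 quenching read-out. Extraction control: compound mixed with medium immediately before extraction.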

[4] = Chemical stability in DMEM/F12 medium in presence of fetal calf serum; type: physicochemical; settings: cattle; how it was run: as §1
T47D [5] = experiment: Induction of HIF1 activation in human T47D cells under normoxic condition at 100 uM in presence of 100 uM iron(2); type: cell-based
How it was run: (§2)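 T47D cells transiently co-transfected by electroporation with pTK-HRE3-luc (50 μg mL−1) and pRL-TK (5 μg mL−1). Read-out is dual luciferase, with firefly normalized to Renilla. Incubation runs 16 h under normoxia. Iron salt or ascorbate is added with test compound (100 μM). Data come from one representative experiment in quadruplicate, mean ± SD, p <0.05 versus control.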

T47D [6] = experiment: Induction of HIF1 activation in human T47D cells under normoxic condition at 100 uM in presence of 300 uM iron(2); type: cell-based; how it was run: as §2
[7] = target: Hypoxia-inducible factor 1-alpha (Homo sapiens) (UniProt Q16665); experiment: Inhibition of hypoxia-induced increase in HIF1alpha protein in human T47D cells at 100 uM after 4 hrs by Western blot analysis; type: cell-based
How it was run: (§3)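 T47D cells (10 million per 100 mm plate, 10% FBS DMEM/F12) are plated and left overnight. Test compound, with or without iron salt, ascorbate or Trolox, is added for 30 min at 37 °C. Cells then stand 4 h under normoxia (5% CO2:95% air) or hypoxia (5% CO2:1% O2:94% N2). Nuclear extracts are probed for HIF-1α and HIF-1β by Western blot.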

T47D [8] = experiment: Decrease in hypoxia-induced HIF1alpha mRNA expression in human T47D cells at 100 uM after 16 hrs by RT-PCR; type: functional, cell-based
How it was run: (§4)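 T47D cells, pretreated 30 min, then 16 h under normoxia or hypoxia (1% O2). Total RNA extracted immediately after treatment, checked by absorbance and agarose gel. Target mRNA measured by quantitative real-time RT-PCR, normalized to 18S rRNA, relative expression by ΔΔCT method. Mean ± SD from one representative experiment in triplicate.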

T47D [9] = experiment: Induction of HIF1 activation in human T47D cells under normoxic condition at 100 uM in presence of 150 uM iron(3); type: cell-based; how it was run: as §2
T47D [10] = experiment: Induction of HIF1 activation in human T47D cells under normoxic condition at 100 uM in presence of 50 uM iron(3); type: cell-based; how it was run: as §2
[11] = target: Aryl hydrocarbon receptor nuclear translocator (Homo sapiens) (UniProt P27540); experiment: Induction of HIF1beta protein in human T47D cells under normoxic condition at 100 uM after 4 hrs by Western blot analysis in presence of 300 uM iron(2); type: cell-based; how it was run: as §3
T47D [12] = experiment: Induction of VEGF mRNA expression in human T47D cells under normoxic condition at 100 uM after 16 hrs by RT-PCR; type: functional, cell-based; how it was run: as §4
[13] = target: Aryl hydrocarbon receptor nuclear translocator (Homo sapiens) (UniProt P27540); experiment: Induction of HIF1beta protein in human T47D cells under normoxic condition at 100 uM after 4 hrs by Western blot analysis; type: cell-based; how it was run: as §3
T47D [14] = experiment: Increase in HIF1alpha mRNA expression in human T47D cells under normoxic condition at 100 uM after 16 hrs by RT-PCR; type: functional, cell-based; how it was run: as §4
[15] = target: Hypoxia-inducible factor 1-alpha (Homo sapiens) (UniProt Q16665); experiment: Induction of HIF1alpha protein in human T47D cells under normoxic condition at 100 uM after 4 hrs by Western blot analysis in presence of trolox; type: cell-based; how it was run: as §3
T47D [16] = experiment: Inhibition of hypoxia-induced GLUT1 mRNA expression in human T47D cells at 100 uM after 16 hrs by RT-PCR; type: functional, cell-based; how it was run: as §4
T47D [17] = experiment: Induction of CDKN1A mRNA expression in human T47D cells under normoxic condition at 100 uM after 16 hrs by RT-PCR; type: functional, cell-based; how it was run: as §4
T47D [18] = experiment: Inhibition of hypoxia-induced VEGF mRNA expression in human T47D cells at 100 uM after 16 hrs by RT-PCR; type: functional, cell-based; how it was run: as §4
T47D [19] = experiment: Induction of GLUT1 mRNA expression in human T47D cells under normoxic condition at 100 uM after 16 hrs by RT-PCR; type: functional, cell-based; how it was run: as §4
[20] = target: Hypoxia-inducible factor 1-alpha (Homo sapiens) (UniProt Q16665); experiment: Induction of HIF1alpha protein in human T47D cells under normoxic condition at 100 uM after 4 hrs by Western blot analysis in presence of 150 uM iron(3); type: cell-based; how it was run: as §3
[21] = target: Hypoxia-inducible factor 1-alpha (Homo sapiens) (UniProt Q16665); experiment: Induction of HIF1alpha protein in human T47D cells under normoxic condition at 100 uM after 4 hrs by Western blot analysis; type: cell-based; how it was run: as §3
[22] = target: Aryl hydrocarbon receptor nuclear translocator (Homo sapiens) (UniProt P27540); experiment: Induction of HIF1beta protein in human T47D cells under normoxic condition at 100 uM after 4 hrs by Western blot analysis in presence of 150 uM iron(3); type: cell-based; how it was run: as §3
[23] = target: Hypoxia-inducible factor 1-alpha (Homo sapiens) (UniProt Q16665); experiment: Induction of HIF1alpha protein in human T47D cells under normoxic condition at 100 uM after 4 hrs by Western blot analysis in presence of ascorbate; type: cell-based; how it was run: as §3
[24] = target: Aryl hydrocarbon receptor nuclear translocator (Homo sapiens) (UniProt P27540); experiment: Induction of HIF1beta protein in human T47D cells under normoxic condition at 100 uM after 4 hrs by Western blot analysis in presence of ascorbate; type: cell-based; how it was run: as §3
[25] = target: Hypoxia-inducible factor 1-alpha (Homo sapiens) (UniProt Q16665); experiment: Induction of HIF1alpha protein in human T47D cells under normoxic condition at 100 uM after 4 hrs by Western blot analysis in presence of 100 uM iron(2); type: cell-based; how it was run: as §3
T47D [26] = experiment: Induction of HIF1 activation in human T47D cells under normoxic condition at 100 uM by luciferase reporter gene assay in presence of ascorbate; type: cell-based; how it was run: as §2
[27] = target: Hypoxia-inducible factor 1-alpha (Homo sapiens) (UniProt Q16665); experiment: Induction of HIF1alpha protein in human T47D cells under normoxic condition at 100 uM after 4 hrs by Western blot analysis in presence of 300 uM iron(2); type: cell-based; how it was run: as §3

Sequence of Hypoxia-inducible factor 1-alpha (Homo sapiens) (Q16665 whole entry, looked up): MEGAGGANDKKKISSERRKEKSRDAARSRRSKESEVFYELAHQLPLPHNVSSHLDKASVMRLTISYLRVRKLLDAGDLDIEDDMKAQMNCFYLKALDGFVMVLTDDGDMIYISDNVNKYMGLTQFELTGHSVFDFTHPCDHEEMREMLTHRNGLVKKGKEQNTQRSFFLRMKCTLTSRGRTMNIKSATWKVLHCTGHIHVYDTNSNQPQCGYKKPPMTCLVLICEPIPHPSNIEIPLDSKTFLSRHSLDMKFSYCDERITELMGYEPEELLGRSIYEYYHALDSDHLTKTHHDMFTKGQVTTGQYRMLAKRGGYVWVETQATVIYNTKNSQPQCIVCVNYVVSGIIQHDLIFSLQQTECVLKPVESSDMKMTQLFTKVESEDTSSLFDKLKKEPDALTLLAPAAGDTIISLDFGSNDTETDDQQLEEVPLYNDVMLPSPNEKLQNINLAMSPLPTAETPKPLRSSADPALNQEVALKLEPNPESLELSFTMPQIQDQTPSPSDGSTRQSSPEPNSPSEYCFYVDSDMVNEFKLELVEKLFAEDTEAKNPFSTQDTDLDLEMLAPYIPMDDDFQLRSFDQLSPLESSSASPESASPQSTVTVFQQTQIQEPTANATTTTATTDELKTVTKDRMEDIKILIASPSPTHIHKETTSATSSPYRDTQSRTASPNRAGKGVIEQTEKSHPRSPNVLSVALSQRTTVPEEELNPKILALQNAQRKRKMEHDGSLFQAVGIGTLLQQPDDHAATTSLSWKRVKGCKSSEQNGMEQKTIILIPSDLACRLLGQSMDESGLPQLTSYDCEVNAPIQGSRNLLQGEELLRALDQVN
Sequence of Aryl hydrocarbon receptor nuclear translocator (Homo sapiens) (P27540 whole entry): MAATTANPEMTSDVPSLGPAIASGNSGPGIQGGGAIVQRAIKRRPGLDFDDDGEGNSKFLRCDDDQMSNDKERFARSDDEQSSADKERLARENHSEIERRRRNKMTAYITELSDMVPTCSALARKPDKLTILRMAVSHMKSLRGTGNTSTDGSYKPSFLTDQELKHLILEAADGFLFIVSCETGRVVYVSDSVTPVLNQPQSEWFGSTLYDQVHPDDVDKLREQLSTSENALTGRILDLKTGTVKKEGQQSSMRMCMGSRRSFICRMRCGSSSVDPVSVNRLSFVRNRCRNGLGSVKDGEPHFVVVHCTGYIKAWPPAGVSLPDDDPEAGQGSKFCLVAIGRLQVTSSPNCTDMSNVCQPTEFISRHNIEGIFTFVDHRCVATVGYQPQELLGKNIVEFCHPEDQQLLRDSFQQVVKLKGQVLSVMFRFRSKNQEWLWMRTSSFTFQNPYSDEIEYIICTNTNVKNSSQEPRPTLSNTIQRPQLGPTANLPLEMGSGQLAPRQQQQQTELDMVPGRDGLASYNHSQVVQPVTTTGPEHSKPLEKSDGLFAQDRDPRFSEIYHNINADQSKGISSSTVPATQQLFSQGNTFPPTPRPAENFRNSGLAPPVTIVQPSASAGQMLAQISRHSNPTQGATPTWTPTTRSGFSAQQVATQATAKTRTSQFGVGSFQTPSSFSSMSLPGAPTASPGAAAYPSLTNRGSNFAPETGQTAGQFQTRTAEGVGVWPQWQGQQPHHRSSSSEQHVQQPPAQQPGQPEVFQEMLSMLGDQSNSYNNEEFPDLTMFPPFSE

SMILES: O=C(O[C@@H]1Cc2c(O)cc(O)cc2O[C@@H]1c1cc(O)c(O)c(O)c1)c1cc(O)c(O)c(O)c1 [EPIGALOCATECHIN GALLATE]
- Activity [1]: inactive
- fold change (FC) (T47D [2]): 3.6
- Stability [3]: Unstable
- Stability [4]: Unstable

SMILES: CC(=O)N(O)CCCCCNC(=O)CCC(=O)N(O)CCCCCNC(=O)CCC(=O)N(O)CCCCCN
- Activity (T47D [5]): inactive
- Activity (T47D [6]): inactive

SMILES: O=C(O[C@@H]1Cc2c(O)cc(O)cc2O[C@@H]1c1ccc(O)c(O)c1)c1cc(O)c(O)c(O)c1
- Activity [7]: Active
- Activity (T47D [8]): inactive
- inhibition [1]: 79%
- Activity (T47D [9]): inactive
- Activity (T47D [10]): inactive
- Activity [11]: Active
- Activity (T47D [12]): Active
- Activity (T47D [6]): inactive
- Activity [13]: inactive
- Activity (T47D [14]): inactive
- Activity [15]: Active
- Activity (T47D [16]): inactive
- Activity (T47D [17]): Active
- Activity (T47D [18]): inactive
- Activity (T47D [19]): Active
- fold change (FC) (T47D [2]): 16.8
- Activity [20]: inactive
- Activity [21]: Active
- Activity [22]: Active
- Activity [23]: inactive
- Activity [24]: Active
- Activity [25]: inactive
- Activity (T47D [26]): inactive
- Activity [27]: inactive

SMILES: Cc1c(C)c2c(c(C)c1O)CCC(C)(C(=O)O)O2 (configuration not stated)
- Activity [13]: inactive
- Activity [21]: inactive
